Our source for the IC50 values is ChEMBL document CHEMBL1687863, “Terpenoids and norlignans from Metasequoia glyptostroboides” (J Nat Prod, 2011).

This assay deals with HL-60. As to the kind of experiment: Cytotoxicity against human HL60 cells after 48 hrs by MTT assay. Format: functional, cell-based. The following applies: HL-60, 48 h. Put shortly: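 Cells seeded 12 h before treatment, then exposed continuously to a range of compound concentrations for 48 h. MTT added for a further 4 h, followed by 20% SDS and 12 h at room temperature. OD read at 595 nm; IC50 calculated by the Reed and Muench method.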
In general terms: Formazan colour is commonly taken as a measure of viable cells.

A word on the IC50: it is the concentration needed to halve the response being measured. In the case of `C=C[C@]1(C)CC2=C(C[C@@H]1O)[C@@]1(C)CCC[C@@](C)(C(=O)O)[C@@H]1CC2`, the IC50 was > 40 µM.

For `C=C1C=C[C@@H](C(C)C)[C@]12CC=C(C(=O)O)CC2`, the IC50 is > 40 µM.

Regarding `COc1ccc([C@H]2[C@@H]([C@H](O)c3ccc(OC)c(OC)c3)OC[C@H]2O)cc1`, the 50% inhibitory concentration (IC50) is > 40 µM.

Consider `COc1ccc([C@H]2[C@@H]([C@H](OC(=O)[C@](OC)(c3ccccc3)C(F)(F)F)c3ccc(OC)c(OC)c3)OC[C@H]2OC(=O)[C@](OC)(c2ccccc2)C(F)(F)F)cc1`, for which the half-inhibitory concentration (IC50) is > 40 µM.

For `COc1ccc([C@H]2[C@@H]([C@H](OC(=O)[C@@](OC)(c3ccccc3)C(F)(F)F)c3ccc(OC)c(OC)c3)OC[C@H]2OC(=O)[C@@](OC)(c2ccccc2)C(F)(F)F)cc1`, the IC50 was > 40 µM.

For the molecule `C=CC(=C)CC[C@@H]1[C@@]2(C)CCC[C@](C)(COC(=O)/C=C/c3ccc(O)cc3)[C@@H]2CC[C@@]1(C)O`, it took 14.3 µM to reach half-maximal inhibition (IC50).

Take `C=C(C)C(CC)CC[C@@H](C)[C@H]1CC[C@@]2(C)[C@@H]3CC[C@@H](C(C)(C)O)[C@@]4(CCC(=O)O)C[C@@]34CC[C@]12C` (some centres not stated) [METASEGLYPTORIN A]: the IC50 was > 40 µM.

As to `COc1cc(/C=C/[C@@H](c2ccc(O)c(OC)c2)[C@H](O)CO)ccc1O` [METASEQUIRIN D], the half-inhibitory concentration (IC50) was > 40 µM.

With `COc1cc([C@H]2[C@@H]([C@H](O)c3ccc(O)c(OC)c3)OC[C@H]2O)ccc1O` [METASEQUIRIN E], the IC50 is > 40 µM.

On to `COc1cc([C@@H](O)[C@H]2OC[C@@H](O)[C@H]2c2ccc(O)cc2)ccc1O` [METASEQUIRIN F], for which the 50% inhibitory concentration (IC50) is > 40 µM.

For `C=C1CC[C@H]2[C@](C)(O)[C@H](C)CC[C@]2(C)[C@H]1CC/C(C)=C/C(=O)O` [METASEQUOIC ACID C], the IC50 was > 40 µM.

With `OC[C@@H](O)[C@@H](/C=C/c1ccc(O)cc1)c1ccc(O)c(O)c1` [SEQUIRIN C], half-maximal inhibition (IC50) was put at 5.5 µM.
